Experimental data as given in ChEMBL document CHEMBL1667827, “Pyridylmethylthio derivatives as VEGF inhibitors: part 2” (Bioorg Med Chem Lett, 2011).

Key:
HUVEC = experiment: Antiangiogenic activity in HUVEC assessed as inhibition of VEGF-induced proliferation after 3 days by WST-8 assay; type: functional, cell-based; details: Homo sapiens, 72 h
In short: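 HUVEC seeded and incubated 1 day, then VEGF plus test compound added; cell number counted after 3 further days of incubation. Growth rate calculated relative to control; IC50 is concentration giving half inhibition of VEGF-induced proliferation, in nM.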

CYP3A4 = CYP3A4 (Homo sapiens, UniProt P08684); experiment: Inhibition of CYP3A4 at 10 uM using testosterone as substrate; type: ADME; details: probe testosterone
In short: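 CYP3A4 inhibition measured as percent inhibition at 10 μM test compound, testosterone as substrate.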

B16 = experiment: Antitumor activity against mouse B16 cells xenografted in C57BL/6N mouse assessed as tumor growth at 100 mg/kg, po qd for 10 days relative to control; type: functional; details: B16, 240 h
In short: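 B16 cell suspension injected subcutaneously under anesthesia into female C57BL/6 mice, six weeks old. Compound suspension given orally once daily; ten days after cell injection, tumors excised and weighed, anti-cancer effect calculated relative to control.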

Rattus norvegicus [1] = experiment: Antiinflammatory activity in Lewis rat adjuvant arthritis model assessed as inhibition of paw edema at 10 mg/kg, po qd for 20 days relative to control; type: functional; details: 480 h
Rattus norvegicus [2] = experiment: Antiangiogenic activity in Brown Norway rat assessed as inhibition of laser-induced neovascularization incidence rate at 3 mg/kg, po qd for 7 days relative to control; type: functional; details: 168 h
In short: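 Male Brown Norway rats, eight weeks old, under anesthesia and mydriasis; krypton laser photocoagulation of Bruch's membrane. Compound suspension given orally once daily. Seven days after photocoagulation, fluorescein injected via tail vein, fundus photographed, fluorescence leaks counted; neovascularization incidence rate compared with control.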

Rattus norvegicus [3] = species on record: Rattus norvegicus; experiment: animal or person; details: Brown Norway, po, 168 h, read-out: INH

Chain of CYP3A4 (P08684 whole entry): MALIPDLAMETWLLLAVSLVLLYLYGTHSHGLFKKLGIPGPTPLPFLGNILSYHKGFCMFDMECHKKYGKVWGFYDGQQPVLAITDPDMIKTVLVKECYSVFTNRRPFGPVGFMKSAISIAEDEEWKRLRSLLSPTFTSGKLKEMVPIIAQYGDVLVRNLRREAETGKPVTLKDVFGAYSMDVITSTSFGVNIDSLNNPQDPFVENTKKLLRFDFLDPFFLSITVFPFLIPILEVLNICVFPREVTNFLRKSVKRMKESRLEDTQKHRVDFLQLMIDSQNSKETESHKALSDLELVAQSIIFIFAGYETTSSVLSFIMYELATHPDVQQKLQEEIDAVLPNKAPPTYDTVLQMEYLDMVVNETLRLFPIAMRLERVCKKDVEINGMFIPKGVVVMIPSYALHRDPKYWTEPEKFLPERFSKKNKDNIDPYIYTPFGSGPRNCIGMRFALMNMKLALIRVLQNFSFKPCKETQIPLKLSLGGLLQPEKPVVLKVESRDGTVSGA

## Cc1cc(C)cc(NC(=O)c2cccnc2SCc2ccnc(NC(=O)CO)c2)c1
HUVEC
  IC50: 6.6 nM

## CSc1cc(CSc2ncccc2C(=O)Nc2cc(C)cc(C)c2)ccn1
HUVEC
  IC50: 100 nM
CYP3A4
  inhibition at 10 µM: 69%

## Cc1cc(C)cc(NC(=O)c2cccnc2SCc2ccnc(C#N)c2)c1
HUVEC
  IC50: 3.5 nM
CYP3A4
  inhibition at 10 µM: 48%

## Cc1cc(C)cc(NC(=O)c2cccnc2SCc2ccnc(NC(=O)CN(C)C)c2)c1
HUVEC
  IC50: 22 nM

## CNC(=O)c1cc(CSc2ncccc2C(=O)Nc2cc(C)cc(C)c2)ccn1
HUVEC
  IC50: 18 nM

## CC(=O)Nc1cc(CSc2ncccc2C(=O)Nc2ccc(OC(F)(F)F)cc2)ccn1
HUVEC
  IC50: 3.9 nM
CYP3A4
  inhibition at 10 µM: 38%

## Cc1cc(C)cc(NC(=O)c2cccnc2SCc2ccncc2)c1
CYP3A4
  inhibition at 10 µM: 96%

## CN(C)CC(=O)Nc1cc(CSc2ncccc2C(=O)Nc2ccc(OC(F)(F)F)cc2)ccn1
HUVEC
  IC50: 35 nM
CYP3A4
  inhibition at 10 µM: 19%

## CNc1cc(CSc2ncccc2C(=O)Nc2cc(C)cc(C)c2)ccn1
HUVEC
  IC50: 21 nM

## CNC(=O)Nc1cc(CSc2ncccc2C(=O)Nc2cc(C)cc(C)c2)ccn1
HUVEC
  IC50: 8.8 nM
B16
  inhibition in vivo at 100 mg/kg: 43%
CYP3A4
  inhibition at 10 µM: 24%

## Cc1cc(C)cc(NC(=O)c2cccnc2SCc2ccnc(NC(=O)CNCCN(C)C)c2)c1
HUVEC
  IC50: 5.9 nM
Rattus norvegicus [1]
  inhibition in vivo at 10 mg/kg: 70%
Rattus norvegicus [2]
  inhibition in vivo at 3 mg/kg: 55%
B16
  inhibition in vivo at 100 mg/kg: 83%
CYP3A4
  inhibition at 10 µM: 14%

## COC(=O)Nc1cc(CSc2ncccc2C(=O)Nc2cc(C)cc(C)c2)ccn1
HUVEC
  IC50: 15 nM

## Cc1cc(C)cc(NC(=O)c2cccnc2SCc2ccnc(NC(=O)CN)c2)c1
HUVEC
  IC50: 48 nM
CYP3A4
  inhibition at 10 µM: 10%

## Clc1ccc(Nc2nnc(Cc3ccncc3)c3ccccc23)cc1 [VATALANIB]
Rattus norvegicus [1]
  inhibition in vivo at 10 mg/kg: 23%

## C[C@H]1C[C@H]2[C@@H]3CCC4=CC(=O)C=C[C@]4(C)[C@@]3(F)[C@@H](O)C[C@]2(C)[C@@]1(O)C(=O)COP(=O)(O)O [BETAMETHASONE PHOSPHORIC ACID]
Rattus norvegicus [3]
  inhibition in vivo at 1 mg/kg: 96%

## Cc1cc(C)cc(NC(=O)c2cccnc2SCc2ccnc(NC(=O)CNCCCO)c2)c1
HUVEC
  IC50: 18 nM
B16
  inhibition in vivo at 100 mg/kg: 77%
CYP3A4
  inhibition at 10 µM: 23%

## CCC(=O)Nc1cc(CSc2ncccc2C(=O)Nc2cc(C)cc(C)c2)ccn1
HUVEC
  IC50: 1.8 nM

## COc1cc(CSc2ncccc2C(=O)Nc2cc(C)cc(C)c2)ccn1
HUVEC
  IC50: 100 nM

## CN(C)CCNCC(=O)Nc1cc(CSc2ncccc2C(=O)Nc2ccc(OC(F)(F)F)cc2)ccn1
HUVEC
  IC50: 18 nM
B16
  inhibition in vivo at 100 mg/kg: 79%
CYP3A4
  inhibition at 10 µM: 29%

## Cc1cc(C)cc(NC(=O)c2cccnc2SCc2ccnc(C)c2)c1
HUVEC
  IC50: 68 nM

## NCC(=O)Nc1cc(CSc2ncccc2C(=O)Nc2ccc(OC(F)(F)F)cc2)ccn1
HUVEC
  IC50: 49 nM

## O=C(CNCCCO)Nc1cc(CSc2ncccc2C(=O)Nc2ccc(OC(F)(F)F)cc2)ccn1
HUVEC
  IC50: 26 nM
B16
  inhibition in vivo at 100 mg/kg: 79%
CYP3A4
  inhibition at 10 µM: 33%

## Cc1cc(C)cc(NC(=O)c2cccnc2SCc2ccnc(Cl)c2)c1
HUVEC
  IC50: 12 nM
CYP3A4
  inhibition at 10 µM: 60%

## CC(=O)Nc1cc(CSc2ncccc2C(=O)Nc2cc(C)cc(C)c2)ccn1
HUVEC
  IC50: < 0.91 nM
CYP3A4
  inhibition at 10 µM: 20%

## Cc1cc(C)cc(NC(=O)c2cccnc2SCc2ccnc(F)c2)c1
HUVEC
  IC50: 13 nM
CYP3A4
  inhibition at 10 µM: 40%

## CC(=O)N(C)c1cc(CSc2ncccc2C(=O)Nc2cc(C)cc(C)c2)ccn1
HUVEC
  IC50: 65 nM

## O=C(CO)Nc1cc(CSc2ncccc2C(=O)Nc2ccc(OC(F)(F)F)cc2)ccn1
HUVEC
  IC50: 7.4 nM
B16
  inhibition in vivo at 100 mg/kg: 85%
CYP3A4
  inhibition at 10 µM: 17%

## Cc1cc(C)cc(NC(=O)c2cccnc2SCc2ccnc(N3CCOCC3)c2)c1
HUVEC
  IC50: 84 nM

## Cc1cc(C)cc(NC(=O)c2cccnc2SCc2ccnc(N)c2)c1
HUVEC
  IC50: 5.8 nM
CYP3A4
  inhibition at 10 µM: 21%

## CNC(=O)Nc1cc(CSc2ncccc2C(=O)Nc2ccc(OC(F)(F)F)cc2)ccn1
HUVEC
  IC50: 20 nM

## Cc1cc(C)cc(NC(=O)c2cccnc2SCc2cc[n+]([O-])cc2)c1
HUVEC
  IC50: 24 nM
B16
  inhibition in vivo at 100 mg/kg: 76%
CYP3A4
  inhibition at 10 µM: 16%

## Cc1cc(C)cc(NC(=O)c2cccnc2SCc2cc[n+](C)cc2)c1
HUVEC
  IC50: > 2000 nM
